# Source: PubChem BioAssay (The Scripps Research Institute Molecular Screening Center)
# The list is not random: actives were taken first. Their share in the collection is about 1.9%.
# NPY-Y2 PAM-ag = human NPY-Y2 potentiation or agonism, primary screen | P49146 | cells expressing NPY-Y2, potentiator/agonist read-out | activation, % at 3.6 µM | 220,000 compounds, 0.45% hits; in the data active means activation above about 27%;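 further: cells stimulated with NPY near EC25 plus isoproterenol at EC100; 0% = vehicle plus submaximal agonist and 100% = vehicle plus saturating agonist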
# Target sequence (P49146 whole entry, looked up): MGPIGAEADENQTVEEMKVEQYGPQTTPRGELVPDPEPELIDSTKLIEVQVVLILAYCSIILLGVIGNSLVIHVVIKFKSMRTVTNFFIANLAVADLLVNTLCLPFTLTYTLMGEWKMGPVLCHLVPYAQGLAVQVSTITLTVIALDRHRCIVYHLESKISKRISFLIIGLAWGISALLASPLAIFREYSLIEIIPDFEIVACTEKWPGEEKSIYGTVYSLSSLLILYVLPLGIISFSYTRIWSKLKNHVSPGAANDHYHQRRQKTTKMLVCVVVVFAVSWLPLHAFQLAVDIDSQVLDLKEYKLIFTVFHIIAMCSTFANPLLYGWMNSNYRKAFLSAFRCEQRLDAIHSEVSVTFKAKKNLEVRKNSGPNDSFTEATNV
# NPY-Y1 PAM-ag = human NPY-Y1 potentiation or agonism, primary screen; activation, % at 3.6 µM; P25929; 220,000 compounds, 0.37% hits; NPY-Y1 expressing cells, potentiator/agonist activation; in the data active means activation above about 33%, passing the limit was not always enough;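 further: cells stimulated with NPY at EC10 then isoproterenol at EC100; 0% = low agonist plus stimulus and 100% = saturating agonist plus stimulus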
# NPY Y2 blocker = blocks the human neuropeptide Y Y2 receptor; AID 793; 140,000 compounds, 0.99% hits; NPY-Y2 expressing cells, antagonist mode; inhibition, % at 2.7 µM; in the data active means inhibition above about 17%;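 further: 0% = vehicle with agonist challenge and 100% = reference antagonist with challenge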
# NPY Y1 blocker = NPY-Y1 (human) receptor antagonism; HEK293-CNG Y1 cells, membrane potential fluorescence; NPY at EC95, then isoproterenol; inhibition, % at 3.6 µM; 200,000 compounds, 1% hits; AID 1040;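 active means inhibition above the campaign mean inhibition of all tested compounds plus 3 SD, cut at about 20% in these data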;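 further: 0% = DMSO wells given NPY plus isoproterenol and 100% = isoproterenol alone without NPY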
#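 Assay system: HEK293 cells with Y1 receptor plus CNG channel | Probe or stimulus: NPY (25 nM), isoproterenol (1 µM), Ro 20-1724 (25 µM) | Timing: Compound incubation 1 h at room temperature, readout 45 min post-stimulation | Measured by: Membrane-potential fluorescent dye readout | Benchmarks: High control isoproterenol alone, low control NPY with isoproterenol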
# NPY-Y1 antag ct = counter-screen for NPY-Y2 antagonists: human NPY-Y1 antagonism; 710 compounds, 19% hits; inhibition, % at 3.6 µM; shares compounds with NPY Y2 blocker; cell-based NPY-Y1 antagonism counterscreen; in the data active means inhibition above about 20%;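 further: cells challenged with NPY then isoproterenol with cAMP sensed through a CNG channel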
# NPY-Y2 ant conf = human NPY-Y2 antagonism, confirmation | AID 1257 | shares compounds with NPY Y2 blocker | HEK293 NPY-Y2 CNG channel, membrane potential fluorescence | 710 compounds, 32% hits | inhibition, % at 2.8 µM;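 active means mean inhibition of triplicate wells above the hit cutoff set in the primary screen, cut at about 17% in these data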;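 further: 0% = DMSO with NPY challenge and 100% = BIIE0246 high control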
# Starred values were filed as active, the others as inactive; x = no result given.
SMILES,NPY-Y2 PAM-ag,NPY-Y1 PAM-ag,NPY Y2 blocker,NPY Y1 blocker,NPY-Y1 antag ct,NPY-Y2 ant conf
CCC(C)(C)n1nnnc1C(c1ccc2ncccc2c1)N1CCCC(C)C1 (centres undefined),-1,-11,18*,19,11,10
CC(=O)/C(=N/Nc1ccccc1[N+](=O)[O-])N1CCCc2ccccc21,-15,7,x,x,x,x
COc1ccc(/C=N/NC(=O)C(Cc2c[nH]c3ccccc23)NC(=O)OCC(C)C)cc1[N+](=O)[O-] (centres undefined),-26,-66,33*,35*,x,x
Cc1ccc(SCc2nc3ccccc3n2CC(=O)Nc2c(C)cccc2C)cc1,-8,5,19*,12,4,5
CCn1c(SCc2ccccc2Cl)nc2nc3c(cc2c1=O)CCCC3,-2,-52,18*,3,9,14
CCNc1ccc2noc3c2c1C(=O)c1ccccc1-3,49*,72*,45*,15,15,8
NNC(=O)Cn1c(SCc2ccccc2)nc2ccccc21,11,-11,22*,-4,-3,4
Cn1ccc(CC(=O)N2CCC(N3CCC(C(=O)N4CCCC4)CC3)CC2)c1,4,10,x,x,x,x
O=C(c1cc2sccc2n1Cc1ccccc1)N1CCc2ccccc21,-25,0,20*,17,10,12
CC(C)(C)C(O)(CC#CCN1CCCC1)c1ccccc1 (centres undefined),4,14,x,11,x,x
Cc1ccc(SCc2cc(-c3ccc(Cl)cc3)no2)cc1,5,-11,19*,6,13,17
Cc1ccc2nc(-c3cccnc3)c(Nc3ccccc3C)n2c1,41*,46*,x,-6,x,x
CCCCCC(=O)NC(=S)Nc1ccc(Br)cc1C,-1,13,20*,1,10,19*
CCn1nc(C(=O)Nc2cccc3ccccc23)c(Cl)c1Cl,-19,-34,18*,15,11,11
COc1ccc(S(=O)(=O)N(C)C)cc1NC(=O)Cc1c[nH]c2ccccc12,-5,-12,x,-2,x,x
Cn1c(SCC(=O)Nc2ccc3[nH]c(=O)[nH]c3c2)nnc1-c1ccc(F)cc1,4,6,x,x,x,x
CC(C)c1[nH]nc2c1C(c1cccc(OC(=O)N3CCOCC3)c1)C(C#N)=C(N)O2 (centres undefined),0,-31,20*,131*,x,x
Cc1ccc(S(=O)(=O)N2CCOCC2)cc1C(=O)c1nccn1C,-8,-10,x,-1,x,x
O=C(Cc1ccc2c(c1)CCCC2)Nc1ccc2ccccc2c1,-14,-11,18*,18,11,13
Cc1ccc(S(=O)(=O)NN2C(=O)/C(=C/c3cccs3)SC2=S)cc1,-33,-17,x,x,x,x
COc1ccc(CN2CCN(C(=O)c3cc(-c4cccnc4)nc4ccc(Cl)cc34)CC2)c(OC)c1OC,-22,-14,x,2,x,x
C(=N\Nc1ccccc1)/c1nc2ccccc2s1,19,17,x,x,x,x
CCCNC(=O)COC(=O)/C=C/c1ccc2c(c1)OCO2,-12,-15,24*,9,11,7
O=C(COc1ccccc1)NCC(=O)N/N=C/c1ccc(O)cc1O,4,6,x,x,x,x
O=C(CCc1nnc(COc2ccccc2)o1)NCc1ccccc1C(F)(F)F,-6,-3,x,4,x,x
SMILES,NPY-Y2 PAM-ag,NPY-Y1 PAM-ag,NPY Y2 blocker,NPY Y1 blocker,NPY-Y1 antag ct,NPY-Y2 ant conf
Cc1ccc(-c2c(C(=O)NCc3ccccc3)oc(=O)c3ccccc23)cc1,3,10,10,6,x,x
c1ccc(Oc2c3ccccc3nc3ccccc23)cc1,19,9,x,x,x,x
O=C(c1ccccn1)N(Cc1ccco1)C1(C(=O)NC2CCCCC2)CCCCC1,1,2,32*,19,11,6
N=c1n(CCN2CCOCC2)c2ccccc2n1CC(O)COc1ccccc1 (centres undefined),-6,-15,12,8,x,x
CC1(C)CC(=O)C=C(NCc2ccc(Cl)c(Cl)c2)C1,-4,-15,18*,13,9,7
Cc1ccc(OCCN2C(=O)S/C(=C\c3ccc(C)o3)C2=O)cc1,-5,-3,17*,4,5,6
Cc1ccc(-c2nnc(-c3cccc(Br)c3)o2)cc1,-4,-20,13,3,x,x
CCn1c(SCC(=O)NCc2ccco2)nnc1C(C)C,9,16,23*,-5,0,1
O=C(NC1CCCCC1)C(c1ccc2ncccc2c1)N(Cc1ccc2c(c1)OCO2)C(=O)c1cccs1 (centres undefined),-2,6,24*,20,20*,11
Cc1ccc(/C=C/C(=O)N2CCN(c3cccc(C(F)(F)F)c3)CC2)cc1,-14,3,21*,10,21*,14
CCCC(c1nnnn1C1CCCC1)N1CCN(c2ccccc2F)CC1 (centres undefined),-17,-3,18*,14,18,4
COC(=O)[C@H](CCSC)NC(=O)Nc1cc(OC)cc(OC)c1,5,0,x,x,x,x
C/C(CC1CC(COCC(C)C)OC1=O)=N\NC(N)=S (centres undefined),-10,-14,27*,3,2,1
O=C(Cc1ccccc1)N1CCc2ccccc21,-13,-10,4,4,x,x
CCCn1nnnc1NC(=O)COc1ccc(CC)cc1,-7,-10,18*,6,6,4
Cc1ccc(C(C)C)c(OCCCN2C(=O)NC(C)(C)C2=O)c1,-8,-4,3,-2,x,x
O=C(NN1CCN(Cc2ccccc2Cl)CC1)c1ccc(Br)cc1,-7,1,x,8,x,x
COCCNC(=O)c1c[nH]c2ccc(S(=O)(=O)N3CCc4ccccc43)cc2c1=O,15,21,x,-9,x,x
C/C(=N\Nc1cccc(Cl)c1)c1ccncc1,40*,39*,x,-12,x,x
COc1ccc(OC)c(-n2c(-c3cc(-c4ccc(F)cc4)n[nH]3)n[nH]c2=S)c1,2,-23,2,1,x,x
COc1ccc(-c2nc(C#N)c(NC(C)c3ccccc3)o2)cc1OC (centres undefined),-17,4,21*,14,17,34*
Cn1c(N)c(C(=O)Nc2ccc3ccccc3c2)sc1=S,7,5,-1,-4,x,x
OC(CNCc1ccc(F)cc1)(c1ccc(F)cc1)c1ccc(F)cc1,-2,-9,20*,16,16,10
CCN(CC)CC(=O)Nc1cccc2c1C(=O)c1ccccc1C2=O,-2,22,x,1,x,x
Cc1cc(C(F)F)nn1CC(=O)NCc1ccc(Cl)cc1Cl,15,6,17*,9,-1,1
O=C(O)/C=C/C(=O)Nc1cc(F)ccc1F,2,15,x,x,x,x
Cc1ccccc1Nc1c(-c2ccncc2)nc2ccc(Cl)cn12,45*,54*,x,-6,x,x
COc1ccc(NS(=O)(=O)c2cc(NC(=O)CCSc3ccccc3)ccc2OC)cc1,11,21,2,-5,x,x
